ChEMBL document CHEMBL2151006 (Eur J Med Chem, 2012)

How the values were obtained:
Cannabinoid receptor 2 [1] = target: T1, Cannabinoid receptor 2 (Homo sapiens, UniProt P34972); assay: Displacement of [3H]CP55940 from human recombinant CB2 receptor transfected in HEK cell membranes; design: species or system HEK293
Homo sapiens = organism: Homo sapiens; assay: Selectivity index, ratio of Ki for human recombinant CB1 receptor to Ki for human recombinant CB2 receptor
Cannabinoid receptor 1 [2] = target: T2, Cannabinoid receptor 1 (Homo sapiens, UniProt P21554); assay: biochemical; format: cell-based, HEK293
T2 sequence (P21554 whole entry): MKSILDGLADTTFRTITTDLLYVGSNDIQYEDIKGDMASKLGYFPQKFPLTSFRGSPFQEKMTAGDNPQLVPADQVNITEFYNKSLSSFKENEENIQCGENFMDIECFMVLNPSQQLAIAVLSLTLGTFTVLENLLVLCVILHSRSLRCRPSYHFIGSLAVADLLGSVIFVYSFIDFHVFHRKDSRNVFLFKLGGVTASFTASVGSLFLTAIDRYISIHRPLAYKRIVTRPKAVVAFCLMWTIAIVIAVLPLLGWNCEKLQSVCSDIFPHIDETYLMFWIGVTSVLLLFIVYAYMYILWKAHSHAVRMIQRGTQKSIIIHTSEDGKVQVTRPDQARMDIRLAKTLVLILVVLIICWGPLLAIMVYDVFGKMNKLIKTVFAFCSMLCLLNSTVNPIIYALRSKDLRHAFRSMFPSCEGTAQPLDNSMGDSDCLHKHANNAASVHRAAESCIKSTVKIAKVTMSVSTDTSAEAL

[3] = Intrinsic clearance in human liver microsomes; format: ADME, Microsome; settings: read-out: CLH
[4] = Intrinsic clearance in rat liver microsomes; format: ADME, Microsome; settings: read-out: CLH
[5] = Metabolic stability in rat plasma assessed as compound remaining measured at 3 hrs; format: ADME, cell-free; settings: read-out: Stability
Procedure, shortened: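 Fresh rat plasma was spiked with compound and incubated at 37 °C with gentle agitation, in duplicate. Samples were taken at 0, 30 min and 3 h and proteins precipitated with acetonitrile. LC-ESI+-MS/MS in MRM mode; percent remaining is peak area relative to time 0.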

Cannabinoid receptor 1 [6] = target: T2, Cannabinoid receptor 1; assay: Agonist activity at human CB1 receptor transfected in CHO cell membranes at 0.001 to 30 uM by [35S]GTPgammaS binding assay relative to CP55940; format: functional
Cannabinoid receptor 1 [7] = target: T2, Cannabinoid receptor 1; assay: Agonist activity at human CB1 receptor transfected in CHO cell membranes by [35S]GTPgammaS binding assay; format: functional
MDR1 [8] = assay: Apparent permeability across apical to basolateral side in human MDR1 transfected MDCK2 cells at 10 uM after 2 hrs; format: ADME, cell-based, Canis lupus familiaris, MDCK-II; settings: dog, MDCK-MDR1
MDR1 [9] = assay: Efflux ratio of permeability from basolateral to apical side over apical to basolateral side in human MDR1 transfected MDCK2 cells at 10 uM after 2 hrs; format: ADME, cell-based, Canis lupus familiaris, MDCK-II; settings: dog, MDCK-MDR1
CYP3A4 = CYP3A4 (Homo sapiens, UniProt P08684); assay: Metabolic stability assessed as human recombinant CYP3A4-mediated drug metabolism by measuring compound remaining after 1 hr; format: ADME; settings: read-out: Drug metabolism
CYP3A4, sequence (P08684 whole entry): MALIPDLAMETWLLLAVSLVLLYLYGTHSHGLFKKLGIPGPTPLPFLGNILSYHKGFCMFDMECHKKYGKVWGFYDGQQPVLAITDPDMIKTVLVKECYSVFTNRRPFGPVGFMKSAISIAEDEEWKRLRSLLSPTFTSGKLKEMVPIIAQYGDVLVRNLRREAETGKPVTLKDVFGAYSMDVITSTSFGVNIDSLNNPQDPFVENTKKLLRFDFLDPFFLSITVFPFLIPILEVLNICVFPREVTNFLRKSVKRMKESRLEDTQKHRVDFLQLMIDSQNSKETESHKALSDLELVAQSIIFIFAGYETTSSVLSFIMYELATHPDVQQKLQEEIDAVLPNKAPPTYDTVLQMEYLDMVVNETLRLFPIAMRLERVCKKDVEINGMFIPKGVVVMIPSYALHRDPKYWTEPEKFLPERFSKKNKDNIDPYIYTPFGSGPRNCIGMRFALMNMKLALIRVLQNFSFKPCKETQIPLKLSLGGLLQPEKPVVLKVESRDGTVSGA
Procedure, shortened: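 Recombinant hCYP3A4 at 20 pmol/mL in 100 mM phosphate pH 7.4 with 1 mM EDTA, […]. Incubation was 1 h at 37 °C with or without NADPH regenerating system, then stopped with cold acetonitrile. Percent remaining is the MS peak area with NADPH over that without, ×100.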

Cannabinoid receptor 2 [10] = target: T1, Cannabinoid receptor 2; settings: CHO, 0.001 to 10 uM
Cannabinoid receptor 2 [11] = target: T1, Cannabinoid receptor 2; assay: Agonist activity at human CB2 receptor transfected in CHO cell membranes by [35S]GTPgammaS binding assay; format: functional

T1 sequence (P34972 whole entry): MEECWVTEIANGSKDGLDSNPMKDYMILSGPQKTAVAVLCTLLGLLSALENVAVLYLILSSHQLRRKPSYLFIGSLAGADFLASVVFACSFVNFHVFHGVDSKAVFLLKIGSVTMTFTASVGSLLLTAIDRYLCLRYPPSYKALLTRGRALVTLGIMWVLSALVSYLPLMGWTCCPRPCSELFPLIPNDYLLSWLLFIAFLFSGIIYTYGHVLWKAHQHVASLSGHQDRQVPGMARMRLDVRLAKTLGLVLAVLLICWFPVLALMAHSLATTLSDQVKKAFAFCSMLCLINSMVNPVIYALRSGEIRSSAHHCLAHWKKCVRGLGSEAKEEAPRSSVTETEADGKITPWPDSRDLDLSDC

| Structure (SMILES) | Ki (Cannabinoid receptor 2 [1]) [nM] | Ratio Ki (Homo sapiens) | Ki (Cannabinoid receptor 1 [2]) [nM] | other results |
| --- | --- | --- | --- | --- |
| CN(C)CCn1cc(C(=O)N[C@@H]2C(C)(C)C3CC[C@]2(C)C3)c(=O)c2ccc(F)cc21 | 7.9 | – | – | – |
| Cc1cccc(Cn2cc(C(=O)N[C@@H]3C(C)(C)C4CC[C@]3(C)C4)c(=O)c3ccc(F)cc32)c1 | 31.5 | > 317 | > 10000 | – |
| CCCCCn1cc(C(=O)NCc2ccc(Cl)c(Cl)c2)c(=O)c2ccc(-c3ccccc3)cc21 | > 10000 | < 0.04 | 390 | – |
| O=C(NN1CCCCC1)c1cn(-c2ccc(Cl)cc2)c2cc(F)ccc2c1=O | > 10000 | – | > 10000 | – |
| CN(C)CCn1cc(C(=O)N[C@@H]2C(C)(C)C3CC[C@]2(C)C3)c(=O)c2ccc(Sc3ccccc3)cc21 | 1.3 | 23 | 28.8 | – |
| O=C(NN1CCCCC1)c1cn(-c2ccc(F)cc2)c2cc(Sc3ccccc3)ccc2c1=O | > 10000 | – | > 10000 | – |
| CCCCCn1cc(C(=O)NOC)c(=O)c2ccc(Sc3ccccc3)cc21 | 340 | 1.4 | 490 | – |
| CCCCCn1cc(C(=O)N[C@@H]2C(C)(C)C3CC[C@]2(C)C3)c(=O)c2ccc(F)cc21 | 0.3 | 17 | 4 | – |
| CC1(C)C2CC[C@](C)(C2)[C@@H]1NC(=O)c1c[nH]c2cc(F)ccc2c1=O | – | > 10 | – | – |
| Cn1cc(C(=O)N[C@@H]2C(C)(C)C3CC[C@]2(C)C3)c(=O)c2ccc(Sc3ccccc3)cc21 | 16 | 117 | 1870 | – |
| Cn1cc(C(=O)N[C@@H]2C(C)(C)C3CC[C@]2(C)C3)c(=O)c2ccc(F)cc21 | 93.9 | > 106 | > 10000 | – |
| CCCCCn1cc(C(=O)NC23CC4CC(CC(C4)C2)C3)c(=O)c2ccc(F)cc21 | – | 38 | – | – |
| CCCCCn1cc(C(=O)N[C@@H]2C(C)(C)C3CC[C@]2(C)C3)c(=O)c2ccc(Sc3ccccc3)cc21 | 0.09 | 27.2 | 2.45 | – |
| CCCCCn1cc(C(=O)NCc2ccc(Cl)c(Cl)c2)c(=O)c2ccc(Br)cc21 | 130 | 5 | 660 | – |
| CCCCCn1cc(C(=O)NC23CC4CC(CC(C4)C2)C3)c(=O)c2ccc(Sc3ccccc3)cc21 | – | 3.3 | – | – |
| CCCCCn1cc(C(=O)NC(C)C)c(=O)c2ccc(Sc3ccccc3)cc21 | 14.8 | 1.4 | 20.9 | – |
| C=Cn1cc(C(=O)N[C@@H]2C(C)(C)C3CC[C@]2(C)C3)c(=O)c2ccc(F)cc21 | 15.2 | 235 | 3570 | – |
| CCCCCn1cc(C(=O)NCc2ccc(Cl)c(Cl)c2)c(=O)c2ccc(Sc3ccccc3)cc21 | > 10000 | < 0.04 | 420 | microsomal CLint [3]: > 700 µL/min/mg; microsomal CLint [4]: > 700 µL/min/mg; remaining at 3 h [5]: 100%; Emax (Cannabinoid receptor 1 [6]): 55.8%; EC50 (Cannabinoid receptor 1 [7]): 791 nM; Papp A→B at 2 h, 10 µM (MDR1 [8]): 0.14 ×10⁻⁶ cm/s; efflux ratio at 2 h, 10 µM (MDR1 [9]): 0.4; remaining at 1 h (CYP3A4): 25% |
| CCCCn1cc(C(=O)N[C@@H]2C(C)(C)C3CC[C@]2(C)C3)c(=O)c2ccc(Sc3ccccc3)cc21 | 0.1 | 31 | 4.7 | – |

| Structure (SMILES) | Ki (Cannabinoid receptor 2 [1]) [nM] | Ratio Ki (Homo sapiens) | Ki (Cannabinoid receptor 1 [2]) [nM] | other results |
| --- | --- | --- | --- | --- |
| CC1(C)C2CC[C@](C)(C2)[C@@H]1NC(=O)c1cn(CCCCSc2ccccc2)c2cc(Sc3ccccc3)ccc2c1=O | 6.5 | > 1540 | > 10000 | – |
| CCCCn1cc(C(=O)N[C@@H]2C(C)(C)C3CC[C@]2(C)C3)c(=O)c2ccc(F)cc21 | 0.8 | 17 | 14.4 | – |
| CC1(C)C2CC[C@](C)(C2)[C@@H]1NC(=O)c1cnc2cc(F)ccc2c1O | 957 | – | > 10000 | – |
| Cc1cccc(Cn2cc(C(=O)N[C@@H]3C(C)(C)C4CC[C@]3(C)C4)c(=O)c3ccc(Sc4ccccc4)cc32)c1 | 139 | 5 | 669 | – |
| CCCn1cc(C(=O)N[C@@H]2C(C)(C)C3CC[C@]2(C)C3)c(=O)c2ccc(F)cc21 | 2.9 | 57 | 193 | – |
| COCCn1cc(C(=O)N[C@@H]2C(C)(C)C3CC[C@]2(C)C3)c(=O)c2ccc(Sc3ccccc3)cc21 | 1.1 | 22 | 23.8 | – |
| CCCCCn1cc(C(=O)N2CCC[C@H]2C(N)=O)c(=O)c2ccc(Sc3ccccc3)cc21 | 230 | 6.5 | 1490 | – |
| CC1(C)C2CC[C@](C)(C2)[C@@H]1NC(=O)c1cn(CCCCO)c2cc(F)ccc2c1=O | 15.2 | 26 | 398 | – |
| CCCCCn1cc(C(=O)NN(C)C)c(=O)c2ccc(Sc3ccccc3)cc21 | 77.5 | 1.1 | 86.6 | – |
| CCn1cc(C(=O)N[C@@H]2C(C)(C)C3CC[C@]2(C)C3)c(=O)c2ccc(Sc3ccccc3)cc21 | 4.4 | 42 | 181 | – |
| CCCCCn1cc(C(=O)NC2CN3CCC2CC3)c(=O)c2ccc(Sc3ccccc3)cc21 (centres undefined) | 89.1 | 1.7 | 151 | – |
| CCCCCn1cc(C(=O)NC(CC)CO)c(=O)c2ccc(Sc3ccccc3)cc21 (centres undefined) | 19.9 | 2.9 | 58.2 | – |
| CCCCCn1cc(C(=O)NOCc2ccccc2)c(=O)c2ccc(Sc3ccccc3)cc21 | 19.3 | 0.7 | 12.9 | – |
| COCCn1cc(C(=O)N[C@@H]2C(C)(C)C3CC[C@]2(C)C3)c(=O)c2ccc(F)cc21 | 5.5 | 54 | 297 | – |
| CC1(C)C2CC[C@](C)(C2)[C@@H]1NC(=O)c1cn(CCCCO)c2cc(Sc3ccccc3)ccc2c1=O | 2.5 | 15 | 38.6 | – |
| CCCn1cc(C(=O)N[C@@H]2C(C)(C)C3CC[C@]2(C)C3)c(=O)c2ccc(Sc3ccccc3)cc21 | 0.4 | 31 | 11 | – |
| CCCCCn1cc(C(=O)NN2CCCCC2)c(=O)c2ccc(Sc3ccccc3)cc21 | 13.3 | 2.2 | 28.9 | – |
| CCn1cc(C(=O)N[C@@H]2C(C)(C)C3CC[C@]2(C)C3)c(=O)c2ccc(F)cc21 | 7.3 | 131 | 960 | microsomal CLint [3]: > 700 µL/min/mg; microsomal CLint [4]: > 700 µL/min/mg; remaining at 3 h [5]: 92%; Emax (Cannabinoid receptor 2 [10]): 45%; Papp A→B at 2 h, 10 µM (MDR1 [8]): 0.17 ×10⁻⁶ cm/s; EC50 (Cannabinoid receptor 2 [11]): 17.2 nM; efflux ratio at 2 h, 10 µM (MDR1 [9]): 1; remaining at 1 h (CYP3A4): 1% |
| CCCCCn1cc(C(=O)NCCN2CCOCC2)c(=O)c2ccc(Sc3ccccc3)cc21 | 119 | 0.5 | 63.2 | – |
